Measured values taken from publication PMC3772679 (The European journal of neuroscience, 2012).
pEC50: −log10 of the molar value. Like-named read-outs stand apart in the source and are kept apart here.

Key:
[1] = system: PC GABAA receptor (GABAergic IPSC in Purkinje neurons); assay type: cell-based, mouse; settings: for IPSC decay time constant in the presence of etomidate: 3 µM, 10 min
[2] = target: GABAA receptors composed of α1β3γ2; settings: heterologous expression systems; ref Belelli et al., 2003; cited from earlier work
[3] = system: PC GABAA receptor (β1-subunit-containing); test: Loreclezole inhibition of GABA-mediated current in cultured Purkinje cells; assay type: cell-based, rat; settings: 30 µM
Outline: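 Cerebellar neurons plated on glass coverslips (2.8 × 10^5 cells), kept at 37 °C in 5% CO2 and recorded after 10–14 days in vitro. 1 s pulses of 20 µM GABA every 30 s until baseline stable; 30 µM test compound (DMSO stock diluted in saline) applied by local perfusion for 30 s, then kept through three more GABA pulses. 1 mM GABA given at end of recording. n = individual cells; mean ± SEM.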

Compound: CCOC(=O)c1cncn1[C@H](C)c1ccccc1 [Etomidate]
- IPSC decay time constant in the presence of etomidate ([1]; slices 3 h after CA/CPR, P < 0.05 vs sham): 534.5 ± 42.3 ms
- IPSC decay time constant in the presence of etomidate ([1]; slices from control sham-operated mice): 837 ± 128 ms
- pEC50 [2]: 5.40

Compound: Cl/C(=C\n1cncn1)c1ccc(Cl)cc1Cl [loreclezole]
- Initial reduction in GABA-mediated current ([3]; 30 s pre-application, 20 µM GABA pulses): 30%
- Maximal decrease in GABA-mediated current with subsequent pulses of GABA ([3]; 20 µM GABA pulses every 30 s, n = 4): 65.5 ± 6.8%

Compound: picrotoxin
- Effect on outward GABAergic IPSC in Purkinje neurons ([1]; data not shown): blocked
